Assay results: ChEMBL document CHEMBL4014276, “Diphenylurea derivatives for combating methicillin- and vancomycin-resistant Staphylococcus aureus” (Eur J Med Chem, 2017)
In brackets after ≈: the same amount, converted by molar mass. Activity calls are given as the source filed them. The calls are words filed in the database; no cut-off is given here.

How the values were obtained:
[1] = Intrinsic clearance in human liver microsomes in presence of NADPH by LC-MS/MS method; type: ADME, microsome; settings: read-out: CLH
Staphylococcus aureus [2] = test: Antibacterial activity against methicillin-resistant Staphylococcus aureus USA400 NRS123 clinical isolate preincubated followed by bacterial subculturing for 2 weeks; type: functional
Staphylococcus aureus [3] = test: Antibacterial activity against methicillin-resistant Staphylococcus aureus USA200 NRS383 clinical isolate preincubated followed by bacterial subculturing for 2 weeks; type: functional
Staphylococcus aureus [4] = test: Bactericidal activity against methicillin-resistant Staphylococcus aureus USA100 NRS382 clinical isolate after 18 hrs by broth microdilution method; type: functional; settings: USA100 NRS382, 18 h
Procedure, shortened: (§1)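 From MIC wells without visible growth, 5 uL spotted onto Tryptic soy agar, incubated 37 °C for at least 18 h; MBC taken as lowest concentration giving 99.9% growth inhibition.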

Staphylococcus aureus [5] = test: Antibacterial activity against methicillin-resistant Staphylococcus aureus USA100 NRS382 clinical isolate after 20 hrs by broth microdilution method; type: functional; settings: USA100 NRS382, 20 h
Procedure, shortened: (§2)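 CLSI broth microdilution in cation-adjusted Mueller Hinton broth; compounds serially diluted, triplicate samples; 37 °C, 20 h. MIC read visually as lowest concentration with no visible growth; mean of triplicate determinations reported.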

Staphylococcus aureus [6] = test: Antibacterial activity against methicillin-resistant Staphylococcus aureus USA100 NRS382 clinical isolate preincubated followed by bacterial subculturing for 2 weeks; type: functional
[7] = Half life in human liver microsomes in presence of NADPH by LC-MS/MS method; type: ADME, microsome
Staphylococcus aureus [8] = test: Antibacterial activity against methicillin-resistant Staphylococcus aureus USA300 NRS384 clinical isolate preincubated followed by bacterial subculturing for 2 weeks; type: functional
[9] = Intrinsic clearance in human liver microsomes in absence of NADPH by LC-MS/MS method; type: ADME, microsome; settings: read-out: CLH
[10] = Half life in human liver microsomes in absence of NADPH by LC-MS/MS method; type: ADME, microsome
Staphylococcus aureus [11] = test: Antibacterial activity against vancomycin-resistant Staphylococcus aureus VRSA4 after 20 hrs by broth microdilution method; type: functional; settings: VRSA4, 20 h; procedure, shortened: as §2
Staphylococcus aureus [12] = test: Antibacterial activity against Staphylococcus aureus RN4220 NRS107 clinical isolate after 20 hrs by broth microdilution method; type: functional; settings: RN4220 NRS107, 20 h; procedure, shortened: as §2
Staphylococcus aureus [13] = test: Antibacterial activity against methicillin-resistant Staphylococcus aureus USA400 NRS123 clinical isolate after 20 hrs by broth microdilution method; type: functional; settings: USA400 NRS123, 20 h; procedure, shortened: as §2
Staphylococcus aureus [14] = test: Antibacterial activity against methicillin-resistant Staphylococcus aureus USA300 NRS384 clinical isolate after 20 hrs by broth microdilution method; type: functional; settings: USA300 NRS384, 20 h; procedure, shortened: as §2
Staphylococcus aureus [15] = test: Bactericidal activity against methicillin-resistant Staphylococcus aureus USA200 NRS383 clinical isolate after 18 hrs by broth microdilution method; type: functional; settings: USA200 NRS383, 18 h; procedure, shortened: as §1
Staphylococcus aureus [16] = test: Bactericidal activity against vancomycin-resistant Staphylococcus aureus VRSA4 after 18 hrs by broth microdilution method; type: functional; settings: VRSA4, 18 h; procedure, shortened: as §1
Staphylococcus aureus [17] = test: Bactericidal activity against methicillin-resistant Staphylococcus aureus USA400 NRS123 clinical isolate after 18 hrs by broth microdilution method; type: functional; settings: USA400 NRS123, 18 h; procedure, shortened: as §1
Staphylococcus aureus [18] = test: Bactericidal activity against methicillin-resistant Staphylococcus aureus USA300 NRS384 clinical isolate after 18 hrs by broth microdilution method; type: functional; settings: USA300 NRS384, 18 h; procedure, shortened: as §1
Staphylococcus aureus [19] = test: Bactericidal activity against Staphylococcus aureus RN4220 NRS107 clinical isolate after 18 hrs by broth microdilution method; type: functional; settings: RN4220 NRS107, 18 h; procedure, shortened: as §1
Staphylococcus aureus [20] = test: Bactericidal activity against vancomycin-resistant Staphylococcus aureus VRSA10 after 18 hrs by broth microdilution method; type: functional; settings: VRSA10, 18 h; procedure, shortened: as §1
Staphylococcus aureus [21] = test: Antibacterial activity against methicillin-resistant Staphylococcus aureus USA200 NRS383 clinical isolate after 20 hrs by broth microdilution method; type: functional; settings: USA200 NRS383, 20 h; procedure, shortened: as §2
Staphylococcus aureus [22] = test: Antibacterial activity against vancomycin-resistant Staphylococcus aureus VRSA10 after 20 hrs by broth microdilution method; type: functional; settings: VRSA10, 20 h; procedure, shortened: as §2
HaCaT = test: Cytotoxicity against human HaCaT cells up to 64 ug/ml after 2 hrs by MTS assay; type: cell-based
Procedure, shortened: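 Keratinocytes grown in DMEM with 10% FBS at 37 °C, 5% CO2; exposed in triplicate to 8, 16, 32 and 64 µg/mL for 2 h. DMSO-matched controls. MTS added for 4 h, absorbance at 490 nm. Viability expressed as % of DMSO-treated cells (mean of triplicate ± SD); one-way ANOVA with Dunnett's test, P < 0.05.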

[23] = Apparent permeability across basolateral to apical side in human Caco2 cells at 10 uM after 2 hrs by LC-MS/MS method; type: ADME, cell-based; settings: Caco-2
Staphylococcus aureus [24] = test: Bactericidal activity against methicillin-resistant Staphylococcus aureus USA400 assessed as time required to reduce log10CFU of bacterial load at 4 times MIC by time kill assay; type: functional
Staphylococcus aureus [25] = test: Bactericidal activity against methicillin-resistant Staphylococcus aureus USA400 infected in mouse J774 cells assessed as reduction in colony forming units at 16 ug/ml after 24 hrs by time kill assay relative to control; type: functional
Procedure, shortened: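 J774 murine macrophages in DMEM/10% FBS infected with MRSA USA400 at MOI ~100:1 for 1 h, extracellular bacteria killed with gentamicin 50 µg/mL; treated at 16 µg/mL in triplicate; after 4, 8 or 24 h cells washed, lysed with 0.1% Triton X-100, plated for CFU; percent reduction versus untreated, t-test.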

Staphylococcus aureus [26] = test: Bactericidal activity against methicillin-resistant Staphylococcus aureus USA400 NRS123 clinical isolate assessed as disruption of bacterial membrane by measuring leakage of 260 nM absorbing material at 5 times MIC after 30 mins by spectrophotometric method; type: functional
Staphylococcus aureus [27] = test: Antibacterial activity against methicillin-resistant Staphylococcus aureus USA400 infected in Caenorhabditis elegans AU37 harboring (sek-1(km4);glp-4(bn2)I) mutant assessed as reduction in colony forming units at 10 ug/ml after 20 hrs by microscopic method relative to control; type: functional; design: scale not given: the % may be the effect or the level left
Procedure, shortened: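 C. elegans AU37 L4/adult worms infected on MRSA USA400 lawn 6 h, washed in M9; 15-25 worms per well treated with 10 µg/mL in triplicate for 20 h, PBS negative control; worms lysed with silicon carbide, plated on TSA with 5 µg/mL nalidixic acid, 37 °C 18 h; CFU per worm, Student's t-test with Holm-Sidak correction.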

Staphylococcus aureus [28] = test: Bactericidal activity against methicillin-resistant Staphylococcus aureus USA400 NRS123 clinical isolate assessed as disruption of bacterial membrane by measuring leakage of 280 nM absorbing material at 5 times MIC after 30 mins by spectrophotometric method; type: functional
[29] = Apparent permeability across apical to basolateral side in human Caco2 cells at 10 uM after 2 hrs by LC-MS/MS method; type: ADME, cell-based; settings: Caco-2

Structure (SMILES) | microsomal CLint [1] [µL/min/mg] | Activity (Staphylococcus aureus [2]) | Activity (Staphylococcus aureus [3]) | MBC (Staphylococcus aureus [4]) [µg/mL] | MIC (Staphylococcus aureus [5]) [µg/mL] | Activity (Staphylococcus aureus [6]) | half-life [7] [h] | Activity (Staphylococcus aureus [8]) | MIC (Staphylococcus aureus [11]) [µg/mL] | MIC (Staphylococcus aureus [12]) [µg/mL] | MIC (Staphylococcus aureus [13]) [µg/mL] | MIC (Staphylococcus aureus [14]) [µg/mL] | MBC (Staphylococcus aureus [15]) [µg/mL] | MBC (Staphylococcus aureus [16]) [µg/mL] | MBC (Staphylococcus aureus [17]) [µg/mL] | MBC (Staphylococcus aureus [18]) [µg/mL] | MBC (Staphylococcus aureus [19]) [µg/mL] | MBC (Staphylococcus aureus [20]) [µg/mL] | MIC (Staphylococcus aureus [21]) [µg/mL] | MIC (Staphylococcus aureus [22]) [µg/mL] | also measured
C/C(=N\NC(=N)N)c1ccc(NC(=O)Nc2ccc(C(C)(C)C)cc2)cc1 | 20 | Active | Active | 128 (≈ 349 µM) | 64 (≈ 175 µM) | Active | 2.9 | Active | – | – | – | – | – | – | – | – | – | – | – | – | –
Cc1ncc2n1-c1ccc(Cl)cc1C(c1ccccc1F)=NC2 [MIDAZOLAM] | 402 | – | – | – | – | – | 0.095 | – | – | – | – | – | – | – | – | – | – | – | – | – | microsomal CLint [9]: < 9.6 µL/min/mg; half-life [10]: > 4 h
CCCCOc1ccc(NC(=O)Nc2ccc(/C(C)=N/NC(=N)N)cc2)cc1 | 51 | Active | Active | 16 (≈ 41.8 µM) | 16 (≈ 41.8 µM) | Active | 1.09 | Active | 16 (≈ 41.8 µM) | 16 (≈ 41.8 µM) | 8 (≈ 20.9 µM) | 16 (≈ 41.8 µM) | 32 (≈ 83.7 µM) | 16 (≈ 41.8 µM) | 32 (≈ 83.7 µM) | 16 (≈ 41.8 µM) | > 64 | 32 (≈ 83.7 µM) | 16 (≈ 41.8 µM) | 16 (≈ 41.8 µM) | –
CCCCc1ccc(NC(=O)Nc2ccc(/C(C)=N/NC(=N)N)cc2)cc1 | 190 | – | – | – | – | – | 0.217 | – | – | – | 8 (≈ 21.8 µM) | – | – | – | – | – | – | – | – | – | –
CCCCCOc1ccc(NC(=O)Nc2ccc(/C(C)=N/NC(=N)N)cc2)cc1 | – | Active | Active | 4 (≈ 10.1 µM) | 4 (≈ 10.1 µM) | Active | – | Active | 4 (≈ 10.1 µM) | 4 (≈ 10.1 µM) | 4 (≈ 10.1 µM) | 4 (≈ 10.1 µM) | 4 (≈ 10.1 µM) | 4 (≈ 10.1 µM) | 16 (≈ 40.4 µM) | 4 (≈ 10.1 µM) | 8 (≈ 20.2 µM) | 8 (≈ 20.2 µM) | 4 (≈ 10.1 µM) | 4 (≈ 10.1 µM) | Activity (HaCaT): Non-Toxic
CNC(=C[N+](=O)[O-])NCCSCc1ccc(CN(C)C)o1 [RANITIDINE] | – | – | – | – | – | – | – | – | – | – | – | – | – | – | – | – | – | – | – | – | Papp B→A at 2 h, 10 µM [23]: 2.31 ×10⁻⁶ cm/s
C/C(=N\NC(=N)N)c1ccc(NC(=O)Nc2ccc(OCCCC(C)C)cc2)cc1 | – | Active | Active | 8 (≈ 19.5 µM) | 4 (≈ 9.74 µM) | Active | – | Active | 4 (≈ 9.74 µM) | 4 (≈ 9.74 µM) | 4 (≈ 9.74 µM) | 8 (≈ 19.5 µM) | 8 (≈ 19.5 µM) | 4 (≈ 9.74 µM) | 8 (≈ 19.5 µM) | 8 (≈ 19.5 µM) | 4 (≈ 9.74 µM) | 4 (≈ 9.74 µM) | 4 (≈ 9.74 µM) | 4 (≈ 9.74 µM) | Time (Staphylococcus aureus [24]): <=4 hr
CN[C@H](CC(C)C)C(=O)N[C@H]1C(=O)N[C@@H](CC(N)=O)C(=O)N[C@H]2C(=O)N[C@H]3C(=O)N[C@H](C(=O)N[C@H](C(=O)O)c4cc(O)cc(O)c4-c4cc3ccc4O)[C@H](O)c3ccc(c(Cl)c3)Oc3cc2cc(c3O[C@@H]2O[C@H](CO)[C@@H](O)[C@H](O)[C@H]2O[C@H]2C[C@](C)(N)[C@H](O)[C@H](C)O2)Oc2ccc(cc2Cl)[C@H]1O [VANCOMYCIN] | – | – | – | < 1 | < 1 | – | – | – | > 128 | – | – | – | 0.5 (≈ 0.345 µM) | > 128 | 0.5 (≈ 0.345 µM) | 1 (≈ 0.69 µM) | 1 (≈ 0.69 µM) | > 128 | – | > 128 | Activity (Staphylococcus aureus [25]): inactive; Activity (Staphylococcus aureus [26]): inactive; Time (Staphylococcus aureus [24]): 24 h; Activity (Staphylococcus aureus [27]): 25%; Activity (Staphylococcus aureus [28]): inactive
CCCCCCOc1ccc(NC(=O)Nc2ccc(/C(C)=N/NC(=N)N)cc2)cc1 | – | Active | Active | 4 (≈ 9.74 µM) | 4 (≈ 9.74 µM) | Active | – | Active | 8 (≈ 19.5 µM) | 8 (≈ 19.5 µM) | 8 (≈ 19.5 µM) | 8 (≈ 19.5 µM) | 8 (≈ 19.5 µM) | 8 (≈ 19.5 µM) | 16 (≈ 39 µM) | 16 (≈ 39 µM) | 8 (≈ 19.5 µM) | 8 (≈ 19.5 µM) | 4 (≈ 9.74 µM) | 8 (≈ 19.5 µM) | –
CC(=O)CC(c1ccccc1)c1c(O)c2ccccc2oc1=O (stereo unspecified) [WARFARIN] | < 9.6 | – | – | – | – | – | – | – | – | – | – | – | – | – | – | – | – | – | – | – | Papp B→A at 2 h, 10 µM [23]: 20.3 ×10⁻⁶ cm/s; microsomal CLint [9]: < 9.6 µL/min/mg; Papp A→B at 2 h, 10 µM [29]: 27.7 ×10⁻⁶ cm/s
